Compound activity (PubChem BioAssay)
TRPC6 act = activators of mouse TRPC6 channel; HEK293-TRPC6 membrane potential dye fluorescence; hits give high values; B-score at 10 µM; hit rate 0.13% among 310,000; AID 2550;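 active means B-score of the integrated fluorescence ratio above library mean plus 3 SD, and starting fluorescence ratio within library mean plus 5 SD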;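 further: higher score means more depolarization so channel activation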
Target sequence (Q61143 whole entry, looked up): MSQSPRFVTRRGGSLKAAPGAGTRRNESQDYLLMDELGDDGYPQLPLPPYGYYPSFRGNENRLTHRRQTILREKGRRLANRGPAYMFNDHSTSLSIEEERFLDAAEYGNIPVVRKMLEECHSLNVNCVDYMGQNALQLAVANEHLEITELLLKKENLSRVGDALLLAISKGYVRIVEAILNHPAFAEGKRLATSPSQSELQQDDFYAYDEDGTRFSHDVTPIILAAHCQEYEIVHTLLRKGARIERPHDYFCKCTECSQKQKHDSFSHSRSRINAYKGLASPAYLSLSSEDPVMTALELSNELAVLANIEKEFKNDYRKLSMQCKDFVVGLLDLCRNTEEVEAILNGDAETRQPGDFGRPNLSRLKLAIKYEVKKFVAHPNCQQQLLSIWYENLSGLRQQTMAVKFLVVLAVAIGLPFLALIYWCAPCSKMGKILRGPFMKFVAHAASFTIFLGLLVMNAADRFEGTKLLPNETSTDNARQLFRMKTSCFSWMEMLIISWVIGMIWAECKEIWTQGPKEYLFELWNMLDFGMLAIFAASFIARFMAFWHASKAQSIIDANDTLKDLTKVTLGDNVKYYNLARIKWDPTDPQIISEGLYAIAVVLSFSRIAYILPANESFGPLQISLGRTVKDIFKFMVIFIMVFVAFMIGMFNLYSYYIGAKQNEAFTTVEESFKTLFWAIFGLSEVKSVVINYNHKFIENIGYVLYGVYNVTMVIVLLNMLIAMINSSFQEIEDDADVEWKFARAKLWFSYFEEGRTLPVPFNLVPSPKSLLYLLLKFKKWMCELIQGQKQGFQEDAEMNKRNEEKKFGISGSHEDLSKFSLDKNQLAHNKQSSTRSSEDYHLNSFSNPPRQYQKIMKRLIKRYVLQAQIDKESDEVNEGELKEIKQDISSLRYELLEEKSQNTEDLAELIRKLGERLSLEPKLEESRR
Kir21 block = Kir2.1 (mouse) channel inhibition. P35561. HEK293-Kir2.1, FluxOR thallium flux fluorescence; hits give low values. hit rate 0.85% among 310,000. B-score at 10 µM;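 active means fluorescence ratio B-score at or below minus 3 SD of library scores, with starting-brightness B-score within 2 SD, cut at about -4.2 in these data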;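 further: channel flux triggered by added potassium and thallium sulfate stimulus; B-score of peak minus minimum fluorescence over baseline after thallium stimulus; more negative B-score means stronger Kir2.1 block with less thallium influx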
TRPC6 inh = blocks the mouse TRPC6 cation channel; HEK293-TRPC6, membrane potential dye, ACh-evoked depolarization; hits give low values; AID 2553; Q61143; B-score at 10 µM; hit rate 1.1% among 310,000;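 active means B-score under library mean minus 3 SD, initial fluorescence not abnormally high, positive integrated signal ratio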;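 further: B-score derived from integrated fluorescence ratio over the kinetic read; more negative B-score means stronger inhibition of depolarization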
TRPC4 block = TRPC4 (mouse) channel inhibition; Q9QUQ5; HEK293 TRPC4beta/mu-opioid, DAMGO-evoked Fluo4 calcium flux; hits give low values; B-score at 10 µM; hit rate 0.39% among 300,000; AID 2247;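 active means B-score over 3 SD under the library average, no early fluorescence shift, positive overall ratio signal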
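System: stable TRPC4beta/mu-opioid receptor HEK293 cells; Dosing: single-point compound dosing; Measured by: Fluo4 Ca2+ flux fluorescence; Read-out basis: per-well B score of integrated baseline-normalized Fluo4 ratio.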
TRPC4 potent = allosteric potentiators of mouse TRPC4 channel; Q9QUQ5; HEK293 TRPC4beta/mu-opioid, DAMGO EC20, Fluo-4 Ca2+ flux; hits give high values; B-score at 10 µM; hit rate 0.42% among 310,000; AID 2227;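 active means B-score of calcium response area above 5 SD of library B-scores, with initial fluorescence ratio within 5 SD of library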
TRPC4 agonist = opens the mouse TRPC4 cation channel; Q9QUQ5; HEK293 TRPC4beta/mu-opioid, Fluo4 calcium fluorescence; hits give high values; B-score at 10 µM; hit rate 0.49% among 310,000; AID 2237;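 active means B-score above 5 SD of library B-scores, and initial fluorescence ratio not above library mean plus 5 SD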;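 further: positive B-score marks a calcium rise read as TRPC4 activation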
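Test system: HEK293 cells stably co-expressing mouse TRPC4beta and mu-opioid receptor | Schedule: Fluo4 dye loading 45 min at room temperature, 110 s recording | Measured by: Kinetic Fluo4 calcium fluorescence, 5 s baseline at 1 Hz | Evaluation: B score of integrated ratio | Controls: Buffer (low) and maximal DAMGO (high)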
TRPC4 sel inh 2 = mouse TRPC4 off-target activity of TRPC6 inhibitors, second screen; shares compounds with TRPC6 inh; HEK293 TRPC4/MOR, membrane potential dye fluorescence; channel activated by saturating DAMGO dose; inhibition, % at 10 µM; hit rate 42% among 920;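 active means compounds whose fluorescence signal differed from control wells by over 3 SD, either direction, in both duplicate plates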
TRPC4 spec = tests whether TRPC6 inhibitors also affect mouse TRPC4; hit rate 61% among 920; activity change, negative = inhibition, % at 10 µM; AID 2777; HEK293 TRPC4/mu-opioid, membrane potential fluorescence; shares compounds with TRPC6 inh;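 active means rise or fall in signal beyond 3 SD of buffer-only wells in both replicate plates, either sign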;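 further: integrated kinetic ratio of fluorescence range over baseline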
HEK293 MPD ctr 2-1 = second check of TRPC6 inhibitor effects in parental HEK293 cells; hit rate 31% among 920; AID 2779; parental HEK293 membrane potential dye fluorescence; maximal acetylcholine challenge after compound addition; signal change vs control, % at 10 µM; shares compounds with TRPC6 inh;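 active means membrane potential signal moving either way by over 3 SD of the maximum-effect control, in both duplicate plates, meaning non-specific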
HEK293 MPD ctr-1 = parental HEK293 nonspecific activity of TRPC6 inhibitors. parental HEK293 membrane potential dye fluorescence. hit rate 60% among 920. shares compounds with TRPC6 inh. membrane potential signal change, % at 10 µM;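 active means membrane potential signal shifting up or down by more than 3 SD of buffer-only wells, on both duplicate plates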
HEK293 MPD ctr-2 = counter-screen for TRPC6 modulators: effect in parental HEK293 cells; shares compounds with TRPC6 inh; membrane potential dye fluorescence; membrane potential signal change, % at 10 µM; hit rate 51% among 2,400; AID 488924;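 active means membrane potential signal moves up or down beyond 5 SD from buffer-only wells, on both duplicate plates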
HEK293 MPD ctr 2-2 = parental HEK293 nonspecific activity of TRPC6 modulators, second screen; shares compounds with TRPC6 inh; membrane potential dye fluorescence; after compound, maximal acetylcholine stimulation; inhibition, % at 10 µM; hit rate 14% among 2,400;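 active means membrane potential signal drops by more than 5 SD from the mean control signal, in both duplicate plates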
TRPC4 ctr mod = mouse TRPC4 off-target activity of TRPC6 modulators. shares compounds with TRPC6 inh. percent change from control (negative = decrease, positive = increase), % at 10 µM. HEK293 TRPC4/mu-opioid, membrane potential fluorescence. hit rate 69% among 2,400;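 active means membrane potential signal moved up or down beyond 5 SD of buffer control wells, in both duplicate plates, actives on both sides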
TRPC4 ctr inh 2 = second selectivity test of TRPC6 modulators against mouse TRPC4; shares compounds with TRPC6 inh; HEK293 TRPC4/mu-opioid, membrane potential dye fluorescence; stimulated with maximal-effect DAMGO; inhibition, % at 10 µM; hit rate 55% among 2,400; AID 488928;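 active means drop in membrane potential signal beyond 5 SD of the control wells in both duplicate plates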;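 further: TRPC4 counter screen for TRPC6 hits run under conditions tuned for TRPC6 not TRPC4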
TRPC6 inh conf = confirmation of mouse TRPC6 inhibitors. inhibition, % at 10 µM. shares compounds with TRPC6 inh. hit rate 43% among 3,300. HEK293-TRPC6, membrane potential dye, ACh-evoked depolarization. AID 488960;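 active means fluorescence ratio falls more than 5 SD below the full-stimulation control mean, in both duplicate runs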;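 further: integrated fluorescence ratio of peak minus minimum over baseline after agonist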
TRPC6 act conf = mouse TRPC6 activator confirmation. AID 488961. hit rate 11% among 2,800. activation, % at 10 µM. HEK293-TRPC6 membrane potential dye fluorescence, FDSS. shares compounds with TRPC6 inh;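 active means ratio signal rise beyond 5 SD above unstimulated control wells' mean, seen in both duplicate runs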
Of the large screens only hits and unclear results are named; the others gave an inactive call (follow-up assays come after a bar, where shown). An excerpt weighted towards active compounds, which were near 2.9% of everything screened.

Cc1ccccc1NC(C)C(=O)N/N=C/c1ccccc1OCc1cccc(Br)c1 (centres undefined)	TRPC6 inh -5.2 | HEK293 MPD ctr-2 inactive | HEK293 MPD ctr 2-2 inactive | TRPC4 ctr mod inactive | TRPC4 ctr inh 2 inactive | TRPC6 inh conf inactive | TRPC6 act conf inactive
COc1ccc(C(=O)NC2CCCN(Cc3ccc(Cl)cc3)C2)c(OC)c1 (centres undefined)	none
COc1cccc(-c2nc3ccccc3c(=O)n2NC(=O)c2cccnc2Cl)c1	none
CC1(C)C[C@@H]2C[C@@](C)(CN2C(=O)c2cc(COc3cccc(C(F)(F)F)c3)on2)C1	none
N=c1c(C(=O)NC2CCCC2)cc2c(=O)n3ccccc3nc2n1C1CCCC1	TRPC6 inh -11 | HEK293 MPD ctr-2 -144% | HEK293 MPD ctr 2-2 62% | TRPC4 ctr mod -31% | TRPC4 ctr inh 2 58% | TRPC6 inh conf 56% | TRPC6 act conf inactive
COc1ccc(CN(C)C(=O)c2ccc(NS(=O)(=O)c3ccccc3)cc2)c(OC)c1	none
CCCCc1c(O)nc(SCC(=O)O)[nH]c1=O	none
Cc1ccc2nc(C)c3c(c2c1)COC3	TRPC6 inh -6.3 | HEK293 MPD ctr-2 -165% | HEK293 MPD ctr 2-2 84% | TRPC4 ctr mod -27% | TRPC4 ctr inh 2 47% | TRPC6 inh conf 44% | TRPC6 act conf inactive
CC(=O)Nc1ccc(S(=O)(=O)N2CCN(c3cc(C)nc4ccccc34)CC2)cc1	TRPC6 inh -7.8 | HEK293 MPD ctr-2 -267% | HEK293 MPD ctr 2-2 inactive | TRPC4 ctr mod -45% | TRPC4 ctr inh 2 70% | TRPC6 inh conf 46% | TRPC6 act conf inactive
Nc1c2c(nc3ccccc13)N(C1CCCCC1)CC2	TRPC6 inh -12, TRPC4 block -6 | TRPC4 sel inh 2 27% | TRPC4 spec -28% | HEK293 MPD ctr 2-1 -2.5% | HEK293 MPD ctr-1 -388% | TRPC6 inh conf 109% | TRPC6 act conf inactive
Cc1cccc(NS(=O)(=O)c2ccc(Oc3ccccc3)cc2)n1	TRPC6 inh -6.3 | HEK293 MPD ctr-2 inactive | HEK293 MPD ctr 2-2 inactive | TRPC4 ctr mod 8.5% | TRPC4 ctr inh 2 inactive | TRPC6 inh conf inactive | TRPC6 act conf inactive
NC(=O)CCN(Cc1ccccc1)S(=O)(=O)c1ccccc1	none
O=c1ccc2c(o1)/C(=C/C=C(Cl)Cl)CCC2	none
COc1cc(Nc2c3c(nc4ccccc24)CCCC3)cc(OC)c1OC	TRPC6 inh -6.1 | HEK293 MPD ctr-2 -96% | HEK293 MPD ctr 2-2 inactive | TRPC4 ctr mod -20% | TRPC4 ctr inh 2 38% | TRPC6 inh conf inactive | TRPC6 act conf inactive
CC(C)Oc1ccc(C(=O)Nc2ccc(N3CCCCC3)cc2)cc1	TRPC6 inh -5.9 | HEK293 MPD ctr-2 inactive | HEK293 MPD ctr 2-2 inactive | TRPC4 ctr mod inactive | TRPC4 ctr inh 2 inactive | TRPC6 inh conf inactive | TRPC6 act conf inactive
O=C(NCCCCCNC(=O)c1ccccn1)c1ccccn1	none
COc1ccc(OC)c2c(C)cc(N3CCCCCC3)nc12	TRPC6 inh -6.6, TRPC4 block -5 | TRPC4 sel inh 2 74% | TRPC4 spec -22% | HEK293 MPD ctr 2-1 inactive | HEK293 MPD ctr-1 -419% | TRPC6 inh conf inactive | TRPC6 act conf inactive
COc1cccc(NC(=O)COC(=O)Cc2ccccc2[N+](=O)[O-])c1	none
CCc1ccc(CNC(=O)c2cc3c(C)nc4ccccc4c3o2)cc1	none
CSCc1cc(N(C)c2ccccc2)nc(-c2ccccn2)n1	TRPC6 inh -7.2 | TRPC4 sel inh 2 inactive | TRPC4 spec inactive | HEK293 MPD ctr 2-1 inactive | HEK293 MPD ctr-1 inactive | TRPC6 inh conf inactive | TRPC6 act conf inactive
CS(=O)(=O)N(Cc1cccc(CN(C(C(=O)O)c2ccccc2)S(C)(=O)=O)c1)C(C(=O)O)c1ccccc1 (centres undefined)	TRPC6 inh -8.73 | TRPC4 sel inh 2 inactive | TRPC4 spec inactive | HEK293 MPD ctr 2-1 inactive | HEK293 MPD ctr-1 inactive | TRPC6 inh conf inactive | TRPC6 act conf inactive
CCc1nnc(NC(=O)CSc2nnc(-c3ccccc3OC)n2-c2ccccc2)s1	TRPC6 act 12 | HEK293 MPD ctr-2 182.5% | HEK293 MPD ctr 2-2 inactive | TRPC4 ctr mod 40.5% | TRPC4 ctr inh 2 inactive | TRPC6 inh conf inactive | TRPC6 act conf 54.5%
O=C(Oc1cccc(C(=S)N2CCCCC2)c1)c1ccccc1	none
CCCCc1ccc(-c2csc(/C(C#N)=C\c3ccc(C)o3)n2)cc1	TRPC6 inh -8.41 | TRPC4 sel inh 2 inactive | TRPC4 spec inactive | HEK293 MPD ctr 2-1 inactive | HEK293 MPD ctr-1 inactive | TRPC6 inh conf inactive
COc1ccccc1C1CCN(Cc2ccc(Cl)c(Cl)c2)CC1	none
Cc1cc[n+](CC(=O)c2cc3ccccc3oc2=O)cc1	none
CC(/C=C/c1cccc([N+](=O)[O-])c1)=N/NC(=O)c1cccnc1	TRPC6 inh -5.9 | HEK293 MPD ctr-2 inactive | HEK293 MPD ctr 2-2 inactive | TRPC4 ctr mod inactive | TRPC4 ctr inh 2 inactive | TRPC6 inh conf inactive | TRPC6 act conf inactive
